# Published values pooled from the literature.
# Organism: Klebsiella pneumoniae
# Observed: microbial growth
SMILES,method,strain,time,MIC
CCCCCCC#Cc1cncc(-c2nnc(SCc3ccc(Cl)cc3)n2C)c1,,,,≥ 20 µg/mL
O=C(N[C@H](CO)[C@H](O)c1ccc([N+](=O)[O-])cc1)C(Cl)Cl,broth dilution,ATCC700603,,80 µM
CC(C)Oc1c(NC(=O)c2ccc(NC(=O)c3ccc(NC(=O)[C@H](CC(N)=O)NC(=O)c4ccc(NC(=O)c5ccc(C#N)cn5)cc4)cc3)c(OC(C)C)c2O)ccc(C(=O)O)c1O,,DSM30104,,4 µg/mL
Cc1c(CN(C)C(=O)/C=C/c2cnc3c(c2)CC(CCN)C(=O)N3)oc2ccccc12.Cl (stereo not drawn),broth dilution,BAA1705,,16 µg/mL
CCCCCCC#Cc1cncc(-c2nnc(SCc3ccc(Cl)cc3)n2C2CC2)c1,,,,≥ 20 µg/mL
CNC(=O)c1cc(Oc2ccc(NC(=O)Nc3ccc(Cl)c(C(F)(F)F)c3)cc2)ccn1,,DSM30104,,> 100 µM
CC[C@H]1OC(=O)[C@H](C)[C@@H](O[C@H]2C[C@@](C)(OC)[C@@H](O)[C@H](C)O2)[C@H](C)[C@@H](O[C@@H]2O[C@H](C)C[C@H](N(C)C)[C@H]2O)[C@](C)(OC)C[C@@H](C)C(=O)[C@H](C)[C@@H](O)[C@]1(C)O,broth dilution,ATCC700603,,80 µM
CN(C)[C@@H]1C(O)=C(C(N)=O)C(=O)[C@@]2(O)C(O)=C3C(=O)c4c(cc5ccc(CN6CC(C#N)C6)cc5c4O)C[C@H]3C[C@@H]12,broth dilution,ATCC13883,,16 µg/mL
C[C@@H](O)[C@H]1C(=O)N2C(C(=O)O)=C(S[C@@H]3CN[C@H](C(=O)N(C)C)C3)[C@H](C)[C@H]12,broth dilution,ATCC700603,,0.63 µM
CN(C)c1ccc(-c2ccc3cc4c(c(O)c3c2)C(=O)C2=C(O)[C@]3(O)C(=O)C(C(N)=O)=C(O)[C@@H](N(C)C)[C@@H]3C[C@@H]2C4)cc1,broth dilution,ATCC13883,,32 µg/mL
CCc1c(Cl)c(O)c(Cl)c(O)c1C(=O)O[C@H]1[C@H](O)[C@H](OC)[C@H](OC/C2=C\C=C\C[C@H](O)/C(C)=C/[C@H](CC)[C@@H](O[C@@H]3OC(C)(C)[C@@H](OC(=O)C(C)C)[C@H](O)[C@@H]3O)/C(C)=C/C(C)=C/C[C@@H]([C@@H](C)O)OC2=O)O[C@@H]1C,broth dilution,ATCC700603,,320 µM
NC1CCCCc2c1[nH]c1ccc(Cl)c(Cl)c21 (stereo not drawn),broth dilution,ATCC10031,,8 µg/mL
CC1=NN(CNC(=O)c2ccccn2)C(=O)C1=NNn1c(-c2ccccc2)nc2ccccc2c1=O,broth dilution,,24 h,52 µM
Cc1c(CN(C)C(=O)/C=C/c2cnc3c(c2)CC(NC(=O)OC(C)(C)C)C(=O)N3)oc2ccccc12 (stereo not drawn),broth dilution,,,> 32 µg/mL
CC1=NN(CNc2ccc(C(=O)O)cc2)C(=O)C1=NNn1c(-c2ccccc2)nc2ccccc2c1=O,broth dilution,,24 h,50.5 µM
CO/N=C(\C(=O)N[C@@H]1C(=O)N2C(C(=O)[O-])=C(C[N+]3(C)CCCC3)CS[C@H]12)c1csc(N)n1,broth dilution,ATCC700603,,1.3 µM
CC1=NN(CNC(=O)c2ccccc2)C(=O)C1=NNn1c(-c2ccccc2)nc2ccccc2c1=O,broth dilution,,24 h,51.9 µM
NCC[C@H](O)C(=O)N[C@@H]1C[C@H](N)[C@@H](O[C@H]2O[C@H](CN)[C@@H](O)[C@H](O)[C@H]2O)[C@H](O)[C@H]1O[C@H]1O[C@H](CO)[C@@H](O)[C@H](N)[C@H]1O,,,,1 µg/mL
